Hits are enriched below; roughly 1.5% of the tested compounds scored in any of these assays.
INS-1E GSIS act: GLuc luminescence reporter in INS-1E cells, primary screen for activators of glucose-dependent secretion of insulin | INS-1E GLuc reporter insulin secretion, 2-3 h | activation, % at 16.6 µM | hit rate 0.61% among 370,000 | AID 743287, 2014;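 active = lowest replicate activation of at least 40%, so every replicate reaches that level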;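 also: 0% = median of neutral control wells and 100% = median of IBMX positive control wells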
ERAP1 HTS inh: human ERAP1 aminopeptidase inhibitors, primary screen, biochemical, single point, plate reader; Endoplasmic reticulum aminopeptidase 1 (Homo sapiens), Q9NZ08; recombinant ERAP1, Leu-AMC fluorescence, 60 min; inhibition, % at 10.7 µM; hit rate 0.15% among 340,000;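 active = mean replicate inhibition of at least 30%, or all replicates individually reaching that 30% level; inactive = mean below 30% and not every replicate reaching it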;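 also: 0% = neutral control wells and 100% = L-leucinethiol positive control wells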
MLL AF4-AF9 inh: inhibitors of AF4 peptide binding to AF9, primary screen, biochemical, AlphaScreen, biotin-AF4 peptide, FLAG-AF9, single point | Protein AF-9 (Homo sapiens), P42568 | inhibition, % at 10 µM | hit rate 0.47% among 350,000 | AID 651704, 2012;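 active = every replicate reaching a set inhibition limit, whatever the replicate mean, cut at about 25% in these data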;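 also: 0% = plate neutral control median and 100% = total signal loss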
S100A4 inh HTS: inhibitors of S100A4-myosin IIA peptide binding, primary screen, biochemical, fluorescence polarization, TAMRA-MyoIIA peptide. inhibition, % at 10.7 µM. Protein S100-A4 (Homo sapiens), P26447. hit rate 0.14% among 360,000. AID 652163, 2013;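 active = mean inhibition of at least 70% across replicates, with every replicate also reaching that level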
Target sequence (P26447 whole entry, looked up): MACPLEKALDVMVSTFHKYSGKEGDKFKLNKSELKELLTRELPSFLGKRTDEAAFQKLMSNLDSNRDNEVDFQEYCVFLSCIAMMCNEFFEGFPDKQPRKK
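Assay system: human S100A4 monomer with TAMRA-labelled myosin IIA peptide / Buffer or medium: Calcium-containing HEPES buffer, pH 7.2 / Reagent: TAMRA-labelled myosin IIA heavy-chain peptide probe, 5 nM / Compound: one dose per compound / Timing: polarization read 5 min after assay mix addition, stable 5–60 min / Benchmarks: neutral control DMSO, positive control TFP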
RAD52 inh: RAD52 DNA annealing inhibitors, primary screen, biochemical, FRET, single point, set 2 | AID 651710, 2012 | recombinant RAD52 DNA annealing, FRET fluorescence | hit rate 0.46% among 360,000 | DNA repair protein RAD52 homolog (Homo sapiens), P43351 | inhibition, % at 18.7 µM;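 active = every replicate showing at least 50% inhibition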
Target sequence (P43351 whole entry, looked up): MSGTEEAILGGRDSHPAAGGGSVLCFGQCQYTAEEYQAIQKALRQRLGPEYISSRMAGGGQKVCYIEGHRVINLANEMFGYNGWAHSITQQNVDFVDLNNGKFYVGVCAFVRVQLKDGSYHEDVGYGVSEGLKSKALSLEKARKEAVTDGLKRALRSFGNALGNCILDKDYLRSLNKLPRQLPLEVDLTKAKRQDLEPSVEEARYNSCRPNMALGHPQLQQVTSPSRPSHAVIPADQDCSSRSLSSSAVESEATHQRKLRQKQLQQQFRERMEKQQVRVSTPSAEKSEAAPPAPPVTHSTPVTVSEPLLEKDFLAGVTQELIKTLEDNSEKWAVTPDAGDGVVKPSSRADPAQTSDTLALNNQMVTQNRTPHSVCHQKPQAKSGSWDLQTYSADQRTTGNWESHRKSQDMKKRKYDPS
* hit, by the source's call; ! = not active in a repeat.

What do the screens show for `C[C@H](CO)N1C[C@H](C)[C@@H](CN(C)S(C)(=O)=O)Oc2c(NC(=O)CCCN(C)C)cccc2C1=O`?
INS-1E GSIS act: -14

How did Cc1cc(NC(=O)CSc2nc3sc4c(c3c(=O)n2C)CCCC4)no1 do in these assays?
INS-1E GSIS act: 152*

What do the screens show for `CC(C)NC(=O)N(C)C[C@@H]1Oc2ccc(NS(=O)(=O)c3ccc(Cl)cc3)cc2CC(=O)N([C@@H](C)CO)C[C@@H]1C`?
INS-1E GSIS act: 6; ERAP1 HTS inh: 1; MLL AF4-AF9 inh: 36*; S100A4 inh HTS: -11; RAD52 inh: -4

What do the screens show for `COC(=O)C1CCCCN1C(=O)c1cc(COc2cccc3cccnc23)on1` (stereo not given)?
INS-1E GSIS act: 5; ERAP1 HTS inh: 3; MLL AF4-AF9 inh: 0; S100A4 inh HTS: 9; RAD52 inh: -16

How did N#CCSc1nc2ccccc2c(=O)n1C1CCCCC1 do in these assays?
INS-1E GSIS act: 53*; ERAP1 HTS inh: -3; MLL AF4-AF9 inh: -3; S100A4 inh HTS: 1; RAD52 inh: -16

What do the screens show for `O=C(Cc1ccccn1)N[C@@H]1CC[C@@H](CCNS(=O)(=O)c2cccc(F)c2)O[C@H]1CO`?
INS-1E GSIS act: 0; ERAP1 HTS inh: -4; MLL AF4-AF9 inh: 0; S100A4 inh HTS: 132*; RAD52 inh: 9

What do the screens show for `COc1ccc(-c2nnc(-c3cccs3)o2)cc1OC`?
INS-1E GSIS act: 73*

What do the screens show for `O=S(=O)(c1ccccc1F)N1C[C@@H]2N[C@H](C1)C2c1ccc(/C=C/c2ccccc2)cc1` (stereo not given in full)?
INS-1E GSIS act: 171*!; ERAP1 HTS inh: 1; MLL AF4-AF9 inh: 1; S100A4 inh HTS: 5; RAD52 inh: 74*!

What do the screens show for `CC(=O)Nc1cccc2c1O[C@@H](CN(C)C(=O)OC(C)(C)C)[C@@H](C)CN(C)C2=O`?
INS-1E GSIS act: 8

Results for O=C(C[C@H]1C=C[C@H](NS(=O)(=O)c2ccc(F)cc2)[C@@H](CO)O1)NCc1ccccc1F ?
INS-1E GSIS act: -1; ERAP1 HTS inh: 1; MLL AF4-AF9 inh: -3; S100A4 inh HTS: 5; RAD52 inh: -1

What do the screens show for `O=C(O)CCC(=O)Nc1ccc(SSc2ccc(NC(=O)CCC(=O)O)cc2)cc1`?
INS-1E GSIS act: 3; ERAP1 HTS inh: 38*; MLL AF4-AF9 inh: -3; S100A4 inh HTS: -3; RAD52 inh: -7

How did N#CCC(=O)Nc1ccc(C(=O)OCC(=O)C23CC4CC(CC(C4)C2)C3)cc1 do in these assays?
INS-1E GSIS act: -13; ERAP1 HTS inh: -1; MLL AF4-AF9 inh: -9; S100A4 inh HTS: -8; RAD52 inh: -72

What do the screens show for `CCn1cc(C(=O)O)c(=O)c2cc(F)c(N3CCN(C(=S)NC(=O)c4cccc(C)c4)CC3)cc21`?
INS-1E GSIS act: 44*; ERAP1 HTS inh: -8; MLL AF4-AF9 inh: -13; S100A4 inh HTS: 4; RAD52 inh: -4

Results for CC(C)NC(=O)N(C)C[C@@H]1Oc2c(NS(C)(=O)=O)cccc2C(=O)N(C)C[C@@H]1C ?
INS-1E GSIS act: 12

How did COc1ccc2c3c([nH]c2c1)[C@@H](CO)N(C(=O)CC1CC1)CC31CCN(Cc2cncnc2)CC1 do in these assays?
INS-1E GSIS act: -16

How did COc1ccc(/C=C2/SC(=O)N(NS(=O)(=O)c3ccccc3)C2=S)cc1OC do in these assays?
INS-1E GSIS act: 49*; ERAP1 HTS inh: 6; MLL AF4-AF9 inh: 7; S100A4 inh HTS: -2; RAD52 inh: -69

What do the screens show for `C[C@@H]1CCCCO[C@@H](CN(C)Cc2ccc(C(=O)O)cc2)[C@H](C)CN([C@H](C)CO)C(=O)c2cc(NC(=O)CCCN(C)C)ccc2O1`?
INS-1E GSIS act: 25; ERAP1 HTS inh: -4; MLL AF4-AF9 inh: -5; S100A4 inh HTS: 130*; RAD52 inh: 19

How did CCc1ccc(C2NC(=S)NC3=C2C(=O)N(c2ccccc2OC)C(c2ccc(CC)cc2)N3)cc1 (stereo not given) do in these assays?
INS-1E GSIS act: 127*

How did COc1ccc(C2=Nn3c(nnc3-c3ccccc3OC)SC2)cc1OC1CCOC1 (stereo not given) do in these assays?
INS-1E GSIS act: 56*; MLL AF4-AF9 inh: 8; S100A4 inh HTS: 0; RAD52 inh: -13

How did C=CCOC(=O)[C@H]1[C@@H]2C(=O)O[C@@H](c3ccccc3)[C@@H](c3ccccc3)N2[C@@H](c2ccc(OCCOC(=O)[C@H]3C[C@H]4C(=O)N[C@@H](Cc5ccccc5)C(=O)N4[C@H]3c3ccc(O)cc3)cc2)[C@]12C(=O)Nc1ccc(I)cc12 do in these assays?
ERAP1 HTS inh: -4; MLL AF4-AF9 inh: -1; S100A4 inh HTS: -6; RAD52 inh: -2

How did C[N+]1(CC2COC3(CCCCC3)O2)CCCC1 (stereo not given) do in these assays?
ERAP1 HTS inh: 81*; MLL AF4-AF9 inh: -7; S100A4 inh HTS: -1; RAD52 inh: -10

Results for Cc1cccc(-c2ccc(C3[C@@H]4CN(C(=O)Nc5ccc(F)cc5)C[C@H]3N4)cc2)c1 (stereo not given in full) ?
INS-1E GSIS act: -4; ERAP1 HTS inh: 0; MLL AF4-AF9 inh: 3; S100A4 inh HTS: 8; RAD52 inh: 60*!

What do the screens show for `C[C@H]1CN([C@@H](C)CO)C(=O)c2cc(N(C)C)ccc2O[C@H]1CN(C)Cc1ccccc1`?
INS-1E GSIS act: 14; ERAP1 HTS inh: -2; MLL AF4-AF9 inh: 0; S100A4 inh HTS: 5; RAD52 inh: 1

What do the screens show for `COc1ccc(N/N=C(\C#N)C(N)=O)cc1`?
INS-1E GSIS act: -3; ERAP1 HTS inh: 2; MLL AF4-AF9 inh: -6; S100A4 inh HTS: -3; RAD52 inh: -8

What do the screens show for `CC(=O)N1CCN(c2nc(-c3cccs3)nc3ccccc23)CC1`?
INS-1E GSIS act: 41*; ERAP1 HTS inh: -2; MLL AF4-AF9 inh: -2; S100A4 inh HTS: -8; RAD52 inh: -13

How did C[C@@H]1CCCCO[C@@H](CN(C)S(=O)(=O)c2cccs2)[C@@H](C)CN([C@H](C)CO)C(=O)c2cc(NC(=O)NC3CCCCC3)ccc2O1 do in these assays?
INS-1E GSIS act: 20

Results for Cc1ccc(C(=O)c2sc3c(c2N)c(=O)[nH]c(=O)n3CCc2ccccc2)cc1 ?
INS-1E GSIS act: 25

Results for C[C@H](CO)N1C[C@H](C)[C@@H](CN(C)Cc2ccc(C(=O)Nc3ccccc3N)cc2)OCCCC[C@H](C)Oc2ccc(N(C)C)cc2C1=O ?
INS-1E GSIS act: 17

Results for Oc1ccc(/C=C/c2ccc3ccccc3n2)cc1 ?
INS-1E GSIS act: -2; ERAP1 HTS inh: -1; MLL AF4-AF9 inh: 3; S100A4 inh HTS: 0; RAD52 inh: -23

What do the screens show for `COc1cc(-c2nnc(-c3cccs3)o2)cc(OC)c1OC`?
S100A4 inh HTS: 7

What do the screens show for `O=[N+]([O-])c1cnn2cc(Br)cnc12`?
INS-1E GSIS act: 45*; ERAP1 HTS inh: 0; MLL AF4-AF9 inh: -2; S100A4 inh HTS: -1; RAD52 inh: 10

Results for CNC[C@@H]1Oc2c(NS(C)(=O)=O)cccc2C(=O)N(C)C[C@H]1C ?
INS-1E GSIS act: 10

Screens deposited in PubChem by Broad Institute.
